Consider nine compounds from ChEMBL document CHEMBL1153915, “[18F]FEAC and [18F]FEDAC: Two novel positron emission tomography ligands for peripheral-type benzodiazepine receptor in the brain” (Bioorg Med Chem Lett, 2009).

Some results are limits rather than exact numbers.

Series [1] can be described thus: Distribution coefficient, log D in octanol/phosphate buffer at pH 7.4 by shaking flask method. The format is physicochemical.
In series [2] the target is T1, Translocator protein (Rattus norvegicus, UniProt P16257). The series can be described thus: Displacement of [11C]DAA1106 from PBR receptor in rat brain membrane. The format is cell membranes. In general terms: In a radioligand displacement assay an active substance lowers the binding of a labelled ligand.
A short description of series [3]: Displacement of [11C]flumazenil from CBR receptor in rat brain membrane. Type of series: cell membranes. The method in brief: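 Competition against [11C]flumazenil binding in rat brain homogenate; Ki derived; mean ± SD from duplicate homogenates.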
In series [4] the target is T1, Translocator protein. Nature of the series: Displacement of [11C]PK11195 from PBR receptor in rat brain membrane. The format is cell membranes.
Series [5] concerns Striatum. Nature of the series: Drug uptake in non-lesioned Sprague-Dawley rat striatum assessed as standardized uptake value. Type of series: ADME, tissue-based. To be noted: in vivo. The method, boiled down: (§1)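 Dynamic small-animal PET of [18F]-labelled ligand in neuroinflammatory rats (n = 4). Striatal time-activity curves are expressed as SUV = (radioactivity per cm3 tissue / injected radioactivity) × g body weight, as mean ± SD.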

The test system of series [6] is Striatum. Nature of the series: Drug uptake in kainic acid-lesioned Sprague-Dawley rat striatum assessed as standardized uptake value. Particulars: in vivo. The format is ADME, tissue-based. The method, boiled down: as §1
In series [7] the test system is Striatum. Nature of the series: Ratio of drug uptake in kainic acid-lesioned to non-lesioned Sprague-Dawley rat striatum after 10 to 20 mins. Type of series: ADME, tissue-based. To be noted: in vivo. The method, boiled down:
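From small-animal PET time-activity curves in neuroinflammatory rats (n = 4), the radioactivity in the lesioned striatum is divided by that in the non-lesioned striatum over the scan, and the maximum ratio is taken.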

T1 sequence (P16257 whole entry, looked up): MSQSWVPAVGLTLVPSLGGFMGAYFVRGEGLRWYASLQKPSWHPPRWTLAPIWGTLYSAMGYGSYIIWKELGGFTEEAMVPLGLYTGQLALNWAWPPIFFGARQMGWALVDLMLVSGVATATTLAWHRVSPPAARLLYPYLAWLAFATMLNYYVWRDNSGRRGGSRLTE

By logD is commonly meant the decadic logarithm of the distribution of all forms, ionised or not, between an organic phase and buffer at a given pH. A word on the Ki: it is a measure of affinity in units of concentration, obtained from inhibition or displacement. Regarding `COc1ccc(OCCF)c(CN(C(C)=O)c2cc(F)ccc2Oc2ccccc2)c1`, the log distribution coefficient (logD) in series [1] was determined as 3.8. The Ki is 0.08 nM in series [2] and greater than 1000 nM in series [3].

`CCC(C)N(C)C(=O)c1cc2ccccc2c(-c2ccccc2Cl)n1` (stereo not given) [PK-11195] yielded a logD in series [1] of 3.7. Moreover, the Ki in series [3] is greater than 8400 nM.

As for `CN(Cc1ccccc1)C(=O)Cn1c(=O)n(CCF)c2cnc(-c3ccccc3)nc21`, the inhibition constant Ki amounted to 1.34 nM in series [4] and 8400 nM in series [3]. Besides, in series [1], the logD came to 3.2.

Take `Cn1c(=O)n(CC(=O)N(CCF)Cc2ccccc2)c2nc(-c3ccccc3)ncc21`: the Ki in series [4] is 0.51 nM; in series [3] it was greater than 8400 nM. In series [1], this compound yielded a logD of 3.1.

For `CN(Cc1ccccc1)C(=O)Cn1c(=O)n(CC[18F])c2cnc(-c3ccccc3)nc21`, the SUV in series [5] is 0.9; in series [6] it was 1.6. The Ratio in series [7] came out at 2.5.

`CCN(Cc1ccccc1)C(=O)Cn1c(=O)n(C)c2cnc(-c3ccccc3)nc21`: the Ki is 0.2 nM in series [4] and greater than 8400 nM in series [3]. Further, in series [1], the log distribution coefficient (logD) is 3.3.

As to `COc1ccc(OCC[18F])c(CN(C(C)=O)c2cc(F)ccc2Oc2ccccc2)c1`, the SUV in series [5] was 1.3; in series [6], 1.5.

With `CCN(Cc1ccccc1)C(=O)Cn1c(=O)n(CCF)c2cnc(-c3ccccc3)nc21`, the Ki in series [4] is 0.49 nM; in series [3], greater than 8400 nM. In addition, the logD in series [1] came out at 3.6.

Consider `CCN(Cc1ccccc1)C(=O)Cn1c(=O)n(CC[18F])c2cnc(-c3ccccc3)nc21`, for which the SUV in series [5] turned out to be 0.8; in series [6], 1.2. In addition, the Ratio in series [7] was 2.5.
